Experimental data of several laboratories.
Effect on: cell growth or viability

SMILES | cell line | technique | time | IC50 [nM]
C=CC(=O)N1CCN(c2nc(=O)n(-c3c(C)ccnc3C(C)C)c3nc(-c4c(O)cccc4F)c(F)cc23)[C@@H](C)C1 | MIA PaCa-2 | ATP luminescence |  | 23.5
COc1cc2c3c(n(CCCNCCO)c(=O)c2cc1OC)-c1nc2c(cc1C3=O)OCO2 | KMS-27 | MTS | 72 h | 141
COc1ccc(-c2cc(C(=O)Nc3ccccc3)c3cc(-c4cc(F)ccc4OC)ccc3n2)cc1 | MIA PaCa-2 | MTT | 48 h | > 50000
CN1CCC(NC(=O)c2ccc(-c3cc(-c4ccsc4)c4oc5c(c4c3)CCN(C(=O)/C=C/c3ccc(N)nc3)C5)nn2)C(F)(F)C1 (stereo not shown) | MIA PaCa-2 | CCK-8 | 72 h | 650
CCNCCCn1c2c(c3cc(OC)c(OC)cc3c1=O)C(=O)c1cc3c(nc1-2)OCO3 | MOLT-4 | MTS | 72 h | 13
CN1CCC(NC(=O)c2ccc(-c3cc(C4CC4)c4oc5c(c4c3)CCN(C(=O)/C=C/c3ccc(N)nc3)C5)nn2)C(F)(F)C1 (stereo not shown) | MIA PaCa-2 | CCK-8 | 72 h | 1900
COc1ccc(-c2cc(C(=O)Nc3ccccc3)c3cc(-c4cc(Cl)ccc4F)ccc3n2)cc1 | MIA PaCa-2 | MTT | 48 h | > 50000
C=C(F)C(=O)N1CCN(c2nc(OC[C@@H]3CCCN3C)nc3c2CCN(c2cccc4cccc(Cl)c24)C3)C[C@@H]1CC#N | SW837 | ATP luminescence |  | 86.2
COc1cc2c3c(n(CCCn4ccnc4)c(=O)c2cc1OC)-c1nc2c(cc1C3=O)OCO2 | KMS-27 | MTS | 72 h | 238
COc1ccc(-c2cc(C(=O)Nc3ccccc3)c3cc(-c4ccc(Cl)cc4)ccc3n2)cc1 | MIA PaCa-2 | MTT | 48 h | > 50000
Cc1sc2c(c1C)C(c1ccc(Cl)cc1)=N[C@@H](CC(=O)NCCCCCCCCNC(=O)COc1cccc3c1C(=O)N(C1CCC(=O)NC1=O)C3=O)c1nnc(C)n1-2 (stereo partly shown) | MOLT-4 | ATP luminescence |  | 23
COc1cc2c3c(n(CCCN4CCOCC4)c(=O)c2cc1OC)-c1nc2c(cc1C3=O)OCO2 | KMS-27 | MTS | 72 h | 530
Nc1ccc(/C=C/C(=O)N2CCc3c(oc4c(-c5ccc(F)cc5)cc(-c5ccc(C(=O)N6CCC(F)(F)CC6)cc5F)cc34)C2)cn1 | MIA PaCa-2 | CCK-8 | 72 h | 2660
COc1ccc(-c2cc(C(=O)Nc3ccccc3)c3cc(-c4cnc(Cl)c(C)c4)ccc3n2)cc1 | MIA PaCa-2 | MTT | 48 h | > 50000
COc1cc([C@@H]2c3cc4c(cc3[C@@H](O[C@@H]3O[C@@H]5CO[C@@H](C)O[C@H]5[C@H](O)[C@H]3O)[C@H]3COC(=O)[C@H]23)OCO4)cc(OC)c1O | T47D | MTT | 48 h | 79000
Nc1ccc(/C=C/C(=O)N2CCc3c(oc4c(-c5ccc(F)cc5)cc(-c5cnc(C(=O)N6CCC(F)(F)CC6)nc5)cc34)C2)cn1 | MIA PaCa-2 | CCK-8 | 72 h | 1360
[NH2][Pt]([NH2])([Cl])[Cl] | LNCaP | MTT | 72 h | 10200
COc1cc2c3c(n(CCCNC(C)C)c(=O)c2cc1OC)-c1nc2c(cc1C3=O)OCO2 | KMS-27 | MTS | 72 h | 206
COc1ccc(-c2cc(C(=O)Nc3ccccc3)c3cc(-c4cccs4)ccc3n2)cc1 | MIA PaCa-2 | MTT | 48 h | > 50000
